Results reported in ChEMBL document CHEMBL1129298, “Nonpeptide angiotensin II receptor antagonists: synthesis, biological activities, and structure-activity relationships of imidazole-5-carboxylic acids bearing alkyl, alkenyl, and hydroxyalkyl substituents at the 4-position and their related compounds” (J Med Chem, 1996).

Legend:
Format in all cases: functional
Rattus norvegicus [1] = assay: Inhibitory activity against AII-Induced Pressor response at 0.3 mg/Kg at 3 hour
In short: (§1)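 Male Wistar-Imamichi rats (300–400 g) cannulated under pentobarbital (50 mg/kg ip), fasted 24 h, tested conscious the next day. AII 50 ng/kg iv was repeated until constant, then compound in 50% aqueous DMF given orally. AII was repeated over 8 h, and mean blood pressure response inhibition (%) was recorded at 1, 3, 6 h. n = 3–5.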

Rattus norvegicus [2] = assay: Inhibitory activity against AII-Induced Pressor response at 0.03 mg/Kg at 1 hr; in short: as §1
Rattus norvegicus [3] = assay: Inhibitory activity against AII-Induced Pressor response at 0.03 mg/Kg at 6 hour; in short: as §1
Rattus norvegicus [4] = assay: Inhibitory activity against AII-Induced Pressor response at 0.3 mg/Kg at 6 hour; in short: as §1
Rattus norvegicus [5] = assay: Inhibitory activity against AII-Induced Pressor response at 0.1 mg/Kg at 1 hr; in short: as §1
Rattus norvegicus [6] = assay: Inhibitory activity against AII-Induced Pressor response at 0.03 mg/Kg at 3 hour; in short: as §1
Rattus norvegicus [7] = assay: Inhibitory activity against AII-Induced Pressor response at 0.3 mg/Kg at 1 hr; in short: as §1
Rattus norvegicus [8] = assay: Inhibitory activity against AII-Induced Pressor response at 0.1 mg/Kg at 3 hour; in short: as §1
Rattus norvegicus [9] = assay: Inhibitory activity against AII-Induced Pressor response at 0.1 mg/Kg at 6 hour; in short: as §1

How did the inhibition in vivo at 0.3 mg/kg (Rattus norvegicus [1]) turn out when `CCCc1nc(C(C)(C)O)c(C(=O)OCOC(=O)C(C)(C)C)n1Cc1ccc(-c2ccccc2-c2nn[nH]n2)cc1` was run?
Its inhibition in vivo at 0.3 mg/kg is 85%.

And the inhibition in vivo at 0.03 mg/kg (Rattus norvegicus [2])?
Its inhibition in vivo at 0.03 mg/kg is 29%.

And the inhibition in vivo at 0.03 mg/kg (Rattus norvegicus [3])?
The inhibition in vivo at 0.03 mg/kg was 43%.

And the inhibition in vivo at 0.3 mg/kg (Rattus norvegicus [4])?
Its inhibition in vivo at 0.3 mg/kg is 90%.

And the inhibition in vivo at 0.1 mg/kg (Rattus norvegicus [5])?
Its inhibition in vivo at 0.1 mg/kg is 75%.

What about the inhibition in vivo at 0.03 mg/kg (Rattus norvegicus [6]) of the same molecule?
Its inhibition in vivo at 0.03 mg/kg is 41%.

And the inhibition in vivo at 0.3 mg/kg (Rattus norvegicus [7])?
Its inhibition in vivo at 0.3 mg/kg is 76%.

And the inhibition in vivo at 0.1 mg/kg (Rattus norvegicus [8])?
The inhibition in vivo at 0.1 mg/kg was 84%.

And the inhibition in vivo at 0.1 mg/kg (Rattus norvegicus [9])?
Its inhibition in vivo at 0.1 mg/kg is 70%.
